Assay outcomes deposited in PubChem by Johns Hopkins Ion Channel Center.
This is a sample that favours compounds with a hit; in the whole collection about 3.7% have one here.
hERG rescue – hERG rescue from dofetilide block, primary screen, cell-based, CHO-hERG, FluxOR thallium flux, dofetilide IC70; Voltage-gated inwardly rectifying potassium channel KCNH2 (Homo sapiens), Q12809; activation (rescue from dofetilide block), less the hit threshold, % at 10 µM; dofetilide IC70 present; AID 1511, 2009; 310,000 compounds, 0.51% hits;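 active = activation above the mean of controls blocked by dofetilide plus 5 SD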;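 also: thallium influx through hERG after potassium depolarization seen as dye fluorescence rise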
Kir21 block – inhibitors of mouse Kir2.1 inward-rectifier potassium channel; Inward rectifier potassium channel 2 (Mus musculus), P35561; HEK293-Kir2.1, FluxOR thallium flux fluorescence; stronger effect = lower value; B-score at 10 µM; 310,000 compounds, 0.85% hits; AID 1672, 2009;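 active = fluorescence ratio B-score at or below minus 3 SD of library scores, with starting-brightness B-score within 2 SD, cut at about -4.2 in these data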;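 also: channel flux triggered by added potassium and thallium sulfate stimulus; B-score of peak minus minimum fluorescence over baseline after thallium stimulus; more negative B-score means stronger Kir2.1 block with less thallium influx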
KCNQ1 pot – potentiators or activators of KCNQ1 channel, primary screen, cell-based, thallium flux, high-throughput. AID 2648, 2010. B-score at 10 µM. Potassium voltage-gated channel subfamily KQT member 1 (Homo sapiens), P51787. CHO-K1 KCNQ1, thallium flux FluxOR fluorescence; stronger effect = higher value. 310,000 compounds, 0.35% hits;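 active = fluorescence ratio B-score, a plate-corrected score, at least three library SD, with initial intensity B-score within 5 SD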
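Assay system: CHO-K1 cells stably expressing KCNQ1. Medium: assay buffer for compound exposure, DMSO matched across wells. Timing: 37 °C overnight plating, 90-min dark dye load, 20-min compound pretreatment. Signal: kinetic FluxOR fluorescence, 10 s baseline plus 110 s post-stimulus.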
KCNK3 inh – human KCNK3 channel inhibitors, primary screen, CHO cells, FluxOR thallium flux, B-score | FluxOR fluorescence; stronger effect = lower value | B-score at 10 µM | 340,000 compounds, 0.84% hits;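 active = B-score under library mean minus 4 SD, starting fluorescence ratio at most library mean plus 5 SD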;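 also: more negative B-score means stronger inhibition of thallium flux through KCNK3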
Target sequence (O14649 whole entry, looked up): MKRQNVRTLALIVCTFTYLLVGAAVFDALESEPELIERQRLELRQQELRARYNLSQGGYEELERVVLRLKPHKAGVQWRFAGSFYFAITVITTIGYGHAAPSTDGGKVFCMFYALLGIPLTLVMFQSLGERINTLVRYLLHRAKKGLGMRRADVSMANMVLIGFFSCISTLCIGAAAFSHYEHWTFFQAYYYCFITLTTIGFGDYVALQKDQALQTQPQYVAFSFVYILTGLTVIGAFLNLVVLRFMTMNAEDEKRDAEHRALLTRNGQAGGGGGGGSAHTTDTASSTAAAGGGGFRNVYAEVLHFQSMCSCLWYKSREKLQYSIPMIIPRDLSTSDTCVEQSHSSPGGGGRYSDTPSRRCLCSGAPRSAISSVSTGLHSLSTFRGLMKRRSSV
KCNK9 inh – KCNK9 potassium channel inhibitors, primary screen, HEK293 cells, thallium flux; Potassium channel subfamily K member 9 (Homo sapiens), Q9NPC2; FluxOR thallium flux fluorescence; stronger effect = lower value; B-score at 10 µM; 310,000 compounds, 1.2% hits; AID 488922, 2010;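 active = ratio B-score over 3 SD below the library mean, with starting fluorescence within 5 SD of its mean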;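 also: negative B-score means less thallium flux so channel inhibition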
KCNQ1 block – inhibitors of human KCNQ1 channel, primary screen, cell-based, thallium flux, high-throughput | CHO-K1 KCNQ1, FluxOR thallium flux fluorescence; stronger effect = higher value | B-score at 10 µM | Potassium voltage-gated channel subfamily KQT member 1 (Homo sapiens), P51787 | 310,000 compounds, 1.3% hits;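 active = compounds whose thallium flux B-score, printed positive for inhibition, exceeds three library SD while starting fluorescence stays within three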;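 also: channel opened by potassium depolarization with thallium stimulus after 20 min compound exposure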
KCNK9 inh conf – KCNK9 potassium channel inhibitors, confirmation, HEK293 cells, thallium flux, duplicate; 4,900 compounds, 43% hits; AID 492992, 2010; FluxOR thallium flux fluorescence; inhibition, % at 10 µM; shares compounds with KCNK9 inh;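 active = thallium signal inhibited by more than 5 SD of the compound-free buffer control wells, on both duplicate plates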;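 also: 0% = assay buffer control wells without compound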
Kir21 sel – mouse Kir2.1 channel inhibition, confirmation, selectivity assay for KCNK9 modulator project, cell-based, HEK293, thallium flux. shares compounds with KCNK9 inh. Kir2.1 cells, FluxOR thallium flux fluorescence. inhibition, % at 10 µM. 4,900 compounds, 4% hits;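 active = thallium signal drop more than 5 SD beyond the mean of the no-compound control wells, seen in both duplicate plates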;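 also: signal is fluorescence rise after thallium addition divided by baseline fluorescence; plate controls were assay buffer only for no effect and full block by chlorpromazine control for full effect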
KCNK9 uninduced – thallium flux in non-induced HEK293 cells, confirmation, counter-screen for KCNK9 inhibitor project, cell-based, second counter screen, non-induced KCNK9-HEK293; inhibition, % at 10 µM; 4,900 compounds, 40% hits; shares compounds with KCNK9 inh; FluxOR thallium flux;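 active = thallium signal drop beyond 5 SD of the untreated control mean, on both duplicate plates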;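 also: plate controls were buffer only IC0 wells for no effect and SID17386958 at its maximal inhibitory level for full effect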
Active calls of the source: *; i = inactive; · = not tested or not shown.

SMILES	hERG rescue	Kir21 block	KCNQ1 pot	KCNK3 inh	KCNK9 inh	KCNQ1 block	KCNK9 inh conf	Kir21 sel	KCNK9 uninduced
COc1cccc(NC(=O)CCN2C(=O)c3ccccc3Sc3ncccc32)c1	-5	0.67	i	i	i	i	·	·	·
O=C(Nc1nc(-c2cc3ccccc3oc2=O)cs1)c1ccco1	0	2.5	i	i	i	i	·	·	·
COC(=O)C1=C(C)N=C2SC(C#N)=C(N)N2C1c1cc(OC)c(OC)c(OC)c1 (stereo unspecified)	-5	0.39	i	i	i	i	·	·	·
O=C(Nc1ccccc1)Nc1sccc1-c1nc2ccccc2s1	-10	-0.16	i	i	i	i	·	·	·
Cc1nnc(SCc2nnc(-c3ccccc3Br)o2)s1	-8	-1.9	i	i	i	i	·	·	·
CCCC/C=C/C(NC(=O)CCc1ccccc1)c1ccccc1 (stereo unspecified)	-5	0.22	i	i	-10*	i	48%*	i	35%*
CCN1C(=O)/C(=C\c2ccncc2)SC1=Nc1ccc(C)c(C)c1	-11	-0.17	i	i	i	i	i	i	i
CC(CN1CCCC1)OC(=O)c1ccc(Br)cc1 (stereo unspecified)	-12	-0.44	i	i	i	i	·	·	·
CC1CC(C)CN(S(=O)(=O)c2ccc3c(c2)CC(C)N3C(=O)C2CC2)C1 (stereo unspecified)	-9	-0.69	i	i	i	i	i	i	i
Cc1ccc(Cl)cc1N(Cc1ccc(C(=O)NCc2cccnc2)cc1)S(=O)(=O)c1ccccc1	-8	1.2	i	i	-8.3*	i	i	i	i
CC(C)Cn1c(=O)c2c(nc3n2CCCN3CCc2ccccc2)n(C)c1=O	-18	0.34	i	i	-8.6*	i	46%*	i	i
COc1cccc(C2=NOC(C(=O)Nc3cc(C)on3)C2)c1OC (stereo unspecified)	-10	0.8	i	i	i	i	·	·	·
COc1ccc(-n2c(C)nn(CCOc3ccccc3)c2=O)cc1	-5	-1.2	i	i	i	i	·	·	·
CC1CC2(CCCCC2)Nc2ccc3ccccc3c21 (stereo unspecified)	-4	-0.14	i	i	i	i	·	·	·
CCOC(=O)COc1nc(-c2ccco2)cc(-c2ccco2)c1C#N	-2	-0.94	i	i	-10*	i	67%*	i	36%*
COc1cc(-c2nc(-c3ccccc3)c(-c3cccs3)[nH]2)cc(OC)c1O	-21	-0.58	i	i	-10*	i	51%*	i	i
CN(C)S(=O)(=O)c1ccc(C(=O)NCCC(=O)N2CCCC2)cc1	-5	1.4	i	i	i	i	·	·	·
COc1ccccc1Nc1nc(-c2cccc(N3C(=O)c4ccccc4C3=O)c2)cs1	-1	-0.02	i	i	i	i	i	i	i
CCOC(=O)c1c(-c2cccc([N+](=O)[O-])c2)csc1NC(=O)C1CCCCC1	-3	-0.8	i	i	i	i	·	·	·
N#CCCN(Cc1cccnc1)C(=O)c1sc2cc(F)ccc2c1Cl	-6	-0.79	i	i	i	i	·	·	·
CCN(c1ccccc1)c1nc2ccsc2c(=O)s1	-13	-1.3	i	i	i	i	i	i	i
O=C(C[n+]1ccccc1)Nc1ccccc1[N+](=O)[O-]	-12	-1.2	i	i	i	i	·	·	·
CCCC(=O)C1=C(O)C(C(=O)OC)C(C)(C)CC1=NCc1ccccc1 (stereo unspecified)	-3	-0.29	i	i	i	i	·	·	·
Cc1nnc(SCc2ccccc2)nc1-c1ccccc1	-11	-0.92	i	i	i	i	i	i	i
CCc1ccccc1NC(=S)Nn1cnnc1	-11	-0.11	i	i	i	i	·	·	·
SMILES	hERG rescue	Kir21 block	KCNQ1 pot	KCNK3 inh	KCNK9 inh	KCNQ1 block	KCNK9 inh conf	Kir21 sel	KCNK9 uninduced
Cc1cc(SCC(=O)c2ccc3c(c2)OCO3)nc2ccccc12	-13	-3.3	i	i	i	i	·	·	·
Cc1ccc(CCCNC(=O)C2CCC(=O)N(Cc3cccc(F)c3)C2)cc1 (stereo unspecified)	-8	0.88	i	i	i	i	·	·	·
COc1ccc(C(=O)Nn2c(SCc3ccc([N+](=O)[O-])cc3)nc3ccccc3c2=O)cc1	-7	-1.1	i	i	-11*	i	56%*	i	32%*
COc1ccccc1-n1nnnc1SCC(=O)N(CC(C)C)C1CCS(=O)(=O)C1 (stereo unspecified)	-8	-0.57	i	i	i	i	·	·	·
CN(c1ccccc1)S(=O)(=O)c1cccc(NC(=O)CSc2ncc(C(F)(F)F)cc2Cl)c1	-4	-0.35	i	i	-8.9*	7*	42%*	i	30%*
Cc1ccc(-n2c(C)cc(C(=O)Cn3nc(C(=O)O)c4ccccc4c3=O)c2C)cc1	-6	-2.6	i	i	i	i	·	·	·
O=C(Nc1ccc2c(c1)OCCO2)C(=O)NC1CC1	-1	1.1	i	i	i	i	·	·	·
Cc1cc(C)cc(Oc2nc(C(F)(F)F)nc3ccccc23)c1	-3	0.52	i	i	i	i	i	i	24%*
CCOC(=O)C1CCCN(S(=O)(=O)c2ccc(-c3cc(C)no3)s2)C1 (stereo unspecified)	-4	1.1	i	i	i	i	·	·	·
Cc1oc(=O)c(NC(=O)c2cccc(Cl)c2)cc1C(=O)c1ccccc1	-11	-0.75	i	i	i	i	i	i	i
Cc1ccc(NS(=O)(=O)c2ccc(C(=O)NCC(c3ccco3)N3CCCCC3)cc2)cc1 (stereo unspecified)	-14	-1.3	i	i	i	i	·	·	·
